Active and inactive are the calls of the source. No cut-off for these calls is given here.
How the values were obtained:
[1] = biological target: T1, C-X-C chemokine receptor type 2 (Homo sapiens, UniProt P25025); assay: Antagonist activity at CXCR2 in human PMNs assessed as inhibition of CXCL1-induced intracellular Ca2+ release by fluorescence based calcium flux assay; assay type: functional, cell-based
T1 sequence (P25025 whole entry): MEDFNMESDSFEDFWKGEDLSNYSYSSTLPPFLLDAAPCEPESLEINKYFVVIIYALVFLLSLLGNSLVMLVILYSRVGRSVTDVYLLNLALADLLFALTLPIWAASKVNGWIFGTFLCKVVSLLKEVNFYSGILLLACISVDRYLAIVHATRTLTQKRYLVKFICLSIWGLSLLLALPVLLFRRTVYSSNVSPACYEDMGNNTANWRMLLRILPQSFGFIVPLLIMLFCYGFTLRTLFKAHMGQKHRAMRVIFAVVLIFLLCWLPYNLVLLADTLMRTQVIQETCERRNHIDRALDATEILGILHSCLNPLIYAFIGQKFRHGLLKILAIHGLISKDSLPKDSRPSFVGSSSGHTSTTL

[2] = biological target: T1, C-X-C chemokine receptor type 2; assay: Antagonist activity at human CXCR2 expressed in HEK293 cells assessed as inhibition of […]-induced [35S]GTPgammaS binding after 60 mins; assay type: functional, cell-based
Summary of the method: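 HEK293 cells stably expressing human CXCR2 were pretreated with compound, then lysed (5 mM Tris-HCl pH 7.5, EDTA, EGTA) and membranes spun at 30000g. […] Nonspecific binding was taken with 10 μM GTPγS. IC50 came from nonlinear regression.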

[3] = biological target: T2, C-X-C chemokine receptor type 2 (Homo sapiens) (UniProt P25025); assay: Displacement of [125I]CXCL8 from human CXCR2 expressed in HEK293 cell membranes up to 10 uM by liquid scintillation counting method
T2 sequence (whole entry): T1 sequence (P25025 whole entry)
Summary of the method: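 After 1 h at room temperature, membranes were filtered and counted by scintillation. Results were expressed as % of control specific binding.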

[4] = biological target: T2, C-X-C chemokine receptor type 2 (Homo sapiens); assay: Effect on cell surface expression of human CXCR2 expressed in HEK293 cell […] at 10 uM incubated for 60 mins by FACS method; assay type: cell-based
Summary of the method: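 Stably CXCR2-expressing HEK293 cells were pretreated with 10 μM compound or 1% DMSO for 60 min. They were stained with PE-conjugated anti-human CXCR2 mAb (1:100) at 4 °C for 60 min, fixed in 2% formaldehyde and analysed by flow cytometry. Non-expressing HEK293 cells served as the negative control.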

[5] = biological target: T2, C-X-C chemokine receptor type 2 (Homo sapiens); assay: Antagonist activity at human CXCR2 expressed in HEK293 cells assessed as reduction in CXCL8-induced ERK1/2 phosphorylation at 10 uM after 30 mins by Western blotting method; assay type: cell-based
Summary of the method: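 Cells were lysed at 0, 5, 15 and 30 min. About 50 μg of protein was run on 10% SDS-PAGE, blotted, and probed for phospho-ERK1/2 and total ERK1/2 with an HRP secondary.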

[6] = biological target: T3, Interleukin-8 receptors, CXCR1/CXCR2 (Homo sapiens, UniProt P25025+P25024); assay: Antagonist activity at CXCR1/CXCR2 in human PMNs assessed as inhibition of CXCL8-induced intracellular Ca2+ release by fluorescence based calcium flux assay; assay type: functional, cell-based
T3 sequence (P25025 whole entry): T1 sequence (P25025 whole entry)
T3 sequence (P25024 whole entry): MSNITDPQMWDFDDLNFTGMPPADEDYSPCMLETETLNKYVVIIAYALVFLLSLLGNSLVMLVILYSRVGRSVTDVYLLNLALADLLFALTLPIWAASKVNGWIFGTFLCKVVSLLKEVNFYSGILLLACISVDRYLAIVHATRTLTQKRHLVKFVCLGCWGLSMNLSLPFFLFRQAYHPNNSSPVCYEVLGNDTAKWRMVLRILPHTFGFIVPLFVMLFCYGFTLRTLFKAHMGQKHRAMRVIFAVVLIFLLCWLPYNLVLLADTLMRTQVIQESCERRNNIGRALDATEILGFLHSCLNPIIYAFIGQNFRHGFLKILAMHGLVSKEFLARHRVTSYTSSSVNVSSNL

[7] = biological target: T4, C5a anaphylatoxin chemotactic receptor 1 (Homo sapiens, UniProt P21730); assay: Antagonist activity at C5a receptor in human PMNs assessed as inhibition of C5a-induced intracellular Ca2+ release by fluorescence based calcium flux assay; assay type: functional, cell-based
T4 sequence (P21730 whole entry): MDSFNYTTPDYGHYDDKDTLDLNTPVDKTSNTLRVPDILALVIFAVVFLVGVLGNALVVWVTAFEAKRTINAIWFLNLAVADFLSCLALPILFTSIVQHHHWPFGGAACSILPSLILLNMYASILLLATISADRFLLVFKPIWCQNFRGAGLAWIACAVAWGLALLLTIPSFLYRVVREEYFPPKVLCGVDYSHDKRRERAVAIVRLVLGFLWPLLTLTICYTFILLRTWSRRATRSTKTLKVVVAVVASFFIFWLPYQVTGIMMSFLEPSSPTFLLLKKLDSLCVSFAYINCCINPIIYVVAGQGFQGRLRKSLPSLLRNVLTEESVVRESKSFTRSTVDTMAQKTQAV

[8] = biological target: Platelet-activating factor receptor (Homo sapiens, UniProt P25105); assay: Antagonist activity at platelet-activating factor receptor in human PMNs assessed as inhibition of PAF-induced intracellular Ca2+ release by fluorescence based calcium flux assay; assay type: functional, cell-based
Platelet-activating factor receptor, sequence (P25105 whole entry): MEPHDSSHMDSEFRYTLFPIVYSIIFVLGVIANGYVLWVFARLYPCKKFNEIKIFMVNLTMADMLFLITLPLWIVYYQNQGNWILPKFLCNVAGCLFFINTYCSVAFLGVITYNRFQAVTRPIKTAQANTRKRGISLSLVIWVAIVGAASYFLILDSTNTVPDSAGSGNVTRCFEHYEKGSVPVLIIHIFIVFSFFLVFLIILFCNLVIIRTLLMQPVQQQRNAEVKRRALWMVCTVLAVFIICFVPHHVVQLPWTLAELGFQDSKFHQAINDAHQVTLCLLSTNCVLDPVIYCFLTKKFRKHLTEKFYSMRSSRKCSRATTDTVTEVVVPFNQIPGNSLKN

fMet-Leu-Phe receptor = biological target: T5, fMet-Leu-Phe receptor (Homo sapiens, UniProt P21462); assay: Antagonist activity at fMLF receptor in human PMNs assessed as inhibition of fMLF-induced intracellular Ca2+ release by fluorescence based calcium flux assay; assay type: functional, cell-based
T5 sequence (P21462 whole entry): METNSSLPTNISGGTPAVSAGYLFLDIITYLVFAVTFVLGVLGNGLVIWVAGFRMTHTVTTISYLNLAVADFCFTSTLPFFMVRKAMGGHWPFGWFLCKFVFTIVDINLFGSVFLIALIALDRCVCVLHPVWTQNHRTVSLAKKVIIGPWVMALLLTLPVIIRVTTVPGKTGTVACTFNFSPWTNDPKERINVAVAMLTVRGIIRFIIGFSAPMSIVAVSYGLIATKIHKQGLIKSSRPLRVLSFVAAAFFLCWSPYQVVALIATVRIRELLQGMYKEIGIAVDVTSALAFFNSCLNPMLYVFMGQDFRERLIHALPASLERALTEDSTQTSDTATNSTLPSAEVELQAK

[9] = biological target: T6, C-X-C chemokine receptor type 1 (Homo sapiens, UniProt P25024); assay: Antagonist activity at human CXCR1 expressed in HEK293 cells assessed as inhibition of CXCL8-induced intracellular Ca2+ release by fluorescence based calcium flux assay; assay type: functional, cell-based
T6 sequence (P25024 whole entry): T3 sequence (P25024 whole entry)
Summary of the method: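 HEK293 cells were stably transfected with human CXCR1, with a pooled polyclonal line selected in 800 μg/mL G418. […] Fluorescence was read at ex 485/em 525, and max–min was taken as % of control.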

[10] = biological target: T1, C-X-C chemokine receptor type 2; assay: Antagonist activity at human CXCR2 expressed in HEK293 cells assessed as inhibition of CXCL8-induced intracellular Ca2+ release by fluorescence based calcium flux assay; assay type: functional, cell-based
[11] = biological target: Interleukin-8 receptors, CXCR1/CXCR2 (Homo sapiens) (UniProt P25025+P25024); assay: Antagonist activity at CXCR1/CXCR2 in human PMNs assessed as inhibition of CXCL8-induced intracellular Ca2+ release at 1 uM by fluorescence based calcium flux assay; assay type: functional, cell-based
Summary of the method: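 Dye-loaded hPMNs were preincubated with compound or 1% DMSO at 37 °C for 30 min, then resuspended in HBSS+ with compound re-added. […] Fluorescence (ex 485/em 525) was read every 5 s for 240–500 s at room temperature, and the max–min response was expressed as % of the DMSO control.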

Mus musculus = assay: Antiinflammatory activity in CD1 Swiss mouse air pouch model of inflammation assessed as reduction in total cell count in inflammatory infiltrate at 0.2 mg/kg, iv dosed 3 hrs before carrageenan challenge and measured 4 hrs post carrageenan challenge by trypan blue staining based hemocytometry; assay type: functional, organism-based; parameters: dose 0.2 mg/kg
Summary of the method: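 Male CD1 Swiss mice aged 10–15 weeks received a 2 mL subcutaneous dorsal air injection, reinflated with 1.5 mL the next day. Compound in 20:20:80 PEG400:DMF:saline, or vehicle, was given iv by tail vein (n=5 per group). After 3 h, 1 mL of 2% carrageenan in PBS, or PBS, was injected into the pouch. After 4 h, pouch fluid plus a 2 mL PBS wash was collected, and trypan blue-stained cells were counted by hemocytometer. Statistics used Student's t-test.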

| Compound | IC50 [1] [µM] | further results |
| --- | --- | --- |
| O=C(Nc1ccc(F)cc1)c1ccc(SCC2CCCCO2)nc1 (stereo unspecified) | > 5 | – |
| O=C(Nc1ccc(F)cc1)c1ccc(SCC2CCOCC2)nc1 | > 5 | – |
| CCOP(=O)(CSc1ccc(C(=O)Nc2ccc(F)cc2)cn1)OCC | > 10 | – |
| Cc1cc(CSc2ccc(C(=O)Nc3ccc(F)cc3)cn2)no1 | > 5 | – |
| O=C(Nc1ccc(F)cc1)c1ccc(SCc2ccc(-n3cccc3)cc2)nc1 | > 10 | – |
| O=C(Nc1ccc(F)cc1)c1ccc(SCc2ccc([N+](=O)[O-])o2)nc1 | > 5 | – |
| O=C(Nc1ccc(F)cc1)c1ccc(Sc2ccccc2)nc1 | > 10 | – |
| Cc1nc(-c2cccc(CSc3ccc(C(=O)Nc4ccc(F)cc4)cn3)c2)no1 | > 10 | – |
| O=C(Nc1ccc(F)cc1)c1ccc(SCc2ccccc2O)nc1 | 0.277 | – |
| Cc1nc(-c2ccc(CSc3ccc(C(=O)Nc4ccc(F)cc4)cn3)cc2)no1 | > 5 | – |
| O=C(Nc1ccc(F)cc1)c1ccc(SC[N+](=O)[O-])nc1 | > 10 | – |
| COC(=O)c1cccc(CSc2ccc(C(=O)Nc3ccc(F)cc3)cn2)c1 | > 5 | – |
| O=C(Nc1ccc(F)cc1)c1ccc(SCc2ccc(-n3cncn3)cc2)nc1 | > 10 | – |
| O=C(Nc1ccc(F)cc1)c1ccc(SCc2ccc(-n3cccn3)cc2)nc1 | > 10 | – |
| O=C(Nc1ccc(F)cc1)c1ccc(SCS(=O)(=O)c2ccccc2)nc1 | > 5 | – |
| O=C(Nc1ccc(F)cc1)c1ccc(SCc2ccc(C(F)(F)F)o2)nc1 | > 5 | – |
| O=C(Nc1ccc(F)cc1)c1ccc(SCc2ccc([N+](=O)[O-])cc2)nc1 | > 5 | – |
| O=C(Nc1ccc(F)cc1)c1ccc(SCC2CCN(C(=O)OCc3ccccc3)CC2)nc1 | > 10 | – |
| Cc1onc(-c2ccccc2)c1CSc1ccc(C(=O)Nc2ccc(F)cc2)cn1 | > 5 | – |
| O=C(O)CSc1ccc(C(=O)Nc2ccc(F)cc2)cn1 | > 5 | – |

| Compound | IC50 [1] [µM] | further results |
| --- | --- | --- |
| Cc1nc(-c2cccc(CSc3ccc(C(=O)Nc4ccc(F)cc4)cn3)c2)cs1 | > 5 | – |
| O=C(O)c1ccc(CSc2ccc(C(=O)Nc3ccc(F)cc3)cn2)cc1 | > 10 | – |
| O=C(Nc1ccc(F)cc1)c1ccc(SCc2ccc(OC(F)(F)F)cc2)nc1 | > 10 | – |
| O=C(Nc1ccc(F)cc1)c1ccc(SCc2ccccc2-c2cccs2)nc1 | > 5 | – |
| Cc1n[nH]c(C)c1CCSc1ccc(C(=O)Nc2ccc(F)cc2)cn1 | > 5 | – |
| O=C(Nc1ccc(F)cc1)c1ccc(SCc2cccc(-n3cccc3)c2)nc1 | > 10 | – |
| O=C(Nc1ccc(F)cc1)c1ccc(SC2CCOC2=O)nc1 (stereo unspecified) | > 5 | – |
| O=C(Nc1ccc(-c2nn[nH]n2)cc1)c1ccc(SCc2ccccc2B(O)O)nc1 | > 10 | – |
| Cc1nc(-c2ccccc2)sc1CSc1ccc(C(=O)Nc2ccc(F)cc2)cn1 | > 5 | – |
| Cc1nc(-c2ccc(C(F)(F)F)cc2)sc1CSc1ccc(C(=O)Nc2ccc(F)cc2)cn1 | > 10 | – |
| O=C(c1ccc(SCc2ccccc2B(O)O)nc1)N(CC1CCCCN1)c1ccc(F)cc1 (stereo unspecified) | > 5 | – |
| O=C(Nc1ccc(F)cc1)c1ccc(SCc2ccccc2B(O)O)nc1 | – | IC50 [2]: 0.06 µM; inhibition [3]: inactive; Activity [4]: inactive; inhibition [5]: Active; IC50 [6]: 0.036 µM; IC50 [7]: > 5 µM; IC50 [8]: > 5 µM; IC50 (fMet-Leu-Phe receptor): > 5 µM; IC50 [9]: 0.88 µM; IC50 [10]: 0.21 µM; inhibition [11]: Active; inhibition (Mus musculus): Active |
| Cc1nn(-c2ccccc2)nc1CSc1ccc(C(=O)Nc2ccc(F)cc2)cn1 | > 5 | – |
| O=C(Nc1ccc(F)cc1)c1ccc(SCc2ccncc2)nc1 | > 5 | – |
| O=C(O)c1ccc(NC(=O)c2ccc(SCc3ccccc3B(O)O)nc2)cc1 | > 10 | – |
| Cc1noc(-c2ccccc2)c1CSc1ccc(C(=O)Nc2ccc(F)cc2)cn1 | > 10 | – |
| Cc1nc(-c2ccc(CSc3ccc(C(=O)Nc4ccc(F)cc4)cn3)cc2)cs1 | > 10 | – |
| O=C(Nc1ccc(F)cc1)c1ccc(SCc2cccc(OC(F)(F)F)c2)nc1 | > 10 | – |
| Cc1cccc(CSc2ccc(C(=O)Nc3ccc(F)cc3)cn2)c1F | > 10 | – |
| COC(=O)c1ccc(CSc2ccc(C(=O)Nc3ccc(F)cc3)cn2)cc1 | > 10 | – |

Reference: ChEMBL document CHEMBL3352272, “Discovery of 2-[5-(4-Fluorophenylcarbamoyl)pyridin-2-ylsulfanylmethyl]phenylboronic Acid (SX-517): Noncompetitive Boronic Acid Antagonist of CXCR1 and CXCR2” (J Med Chem, 2014)
